In ChEMBL document CHEMBL5042480, “3CL Protease Inhibitors with an Electrophilic Arylketone Moiety as Anti-SARS-CoV-2 Agents” (J Med Chem, 2022):
Activity calls are given as the source filed them. The calls are words filed in the database; no cut-off is given here.

Assays:
[1] = Volume of distribution in overnight-fasted Wistar rat at 0.1 mg/kg, iv measured upto 7 hrs by quadrupole mass spectrometry coupled UFLC analysis; format: ADME, organism-based; details: in vivo
Outline: (§1)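 Conscious, freely moving male Wistar rats received compound in saline at 4 mL/kg, either i.v. via jugular vein at 0.1 mg/kg or by oral gavage at 0.5 mg/kg. Cannula blood was sampled up to 7 h and plasma measured by LC-MS/MS. Analysis was noncompartmental (trapezoidal AUC); Cmax and tmax were taken as observed, and t1/2 from log-linear terminal regression over at least 3 points. Mean ± SD, n = 5.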

[2] = Drug metabolism in rat hepatocytes assessed as amide hydrolysis mediated HC-7 metabolite formation at 10 uM incubated upto 2 hrs by LC/UV/MS analysis; format: ADME, cell-based, Hepatocyte
Outline: (§2)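 Hepatocytes were suspended at 6 × 10^5 viable cells/mL in KHB buffer and given compound at 10 μM. Incubation was 0 and 2 h at 37 °C under 5% CO2, stopped with acetonitrile. After centrifugation, supernatant metabolites were analysed by LC/UV/MS.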

[3] = molecular target: Cytochrome P450 2D6 (Homo sapiens, UniProt P10635); experiment: Inhibition of CYP2D6 in human liver microsome at 10 uM; format: toxicity; details: microsomes
Outline: (§3)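 Human liver microsomes (0.1 mg protein/mL) were mixed with compound at 10 μM and probe substrates in phosphate buffer pH 7.4: tacrine (CYP1A2), paclitaxel (2C8), tolbutamide (2C9), dextromethorphan (2D6) and midazolam (3A4). Reactions were started with an NADPH-generating system, run 10 min at 37 °C and stopped with acetonitrile. Metabolites were measured by LC/MS/MS and activity expressed as % remaining versus the no-inhibitor control.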

[4] = Protein binding in rat plasma incubated for 6 hrs by quadrupole mass spectrometry coupled UFLC analysis; format: ADME, cell-free; details: read-out: PPB
[5] = molecular target: Cytochrome P450 3A4 (Homo sapiens, UniProt P08684); experiment: Inhibition of CYP3A4 in human liver microsome at 10 uM; format: toxicity; details: microsomes; outline: as §3
[6] = MRT (total) in overnight-fasted Wistar rat at 0.1 mg/kg, iv measured upto 7 hrs by quadrupole mass spectrometry coupled UFLC analysis; format: ADME, organism-based; details: in vivo; outline: as §1
[7] = tested on: SARS-CoV-2; experiment: Antiviral activity against SARS coronavirus 2 infected in African green monkey Vero cells assessed as reduction in total viral RNA upto 25 uM measured after 24 hrs post-infection by qRT-PCR analysis; format: functional, organism-based; details: Severe acute respiratory syndrome coronavirus 2, dose microM <=25, time 24.0 hrs
Outline: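 Total viral RNA in treated, SARS-CoV-2-infected Vero cells was quantified by qPCR. Values are mean ± SEM of three independent experiments.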

[8] = Apparent total clearance in overnight-fasted Wistar rat at 0.5 mg/kg, po measured upto 7 hrs by quadrupole mass spectrometry coupled UFLC analysis; format: ADME, organism-based; details: in vivo, read-out: CLt/F (converted); outline: as §1
[9] = Drug metabolism in human hepatocytes assessed as CYP450-catalysed oxidative pathway mediated metabolite formation at 10 uM incubated upto 2 hrs by LC/UV/MS analysis; format: ADME, cell-based, Hepatocyte; outline: as §2
[10] = Apparent permeability in human Caco-2 monolayer cells at 1 uM and measured upto 120 mins by LC-MS/MS analysis; format: ADME, cell-based
Outline: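 Caco-2 monolayers were grown 21 days on 3.0 μm-pore inserts. They were preincubated 30 min at 37 °C in HBSS with 10 mM HEPES, pH 7.4, and TEER was checked before and after. Transport of compound at 1 μM was run at 37 °C, quantified by LC-MS/MS, and converted to apparent permeability.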

[11] = Drug metabolism in human hepatocytes assessed as amide hydrolysis mediated HC-7 metabolite formation at 10 uM incubated upto 2 hrs by LC/UV/MS analysis; format: ADME, cell-based, Hepatocyte; outline: as §2
[12] = Cytotoxicity against African green monkey Vero cells assessed as cell viability incubated for 24 hrs by MTT assay; format: toxicity, cell-based; details: chlorocebus sabaeus
Outline: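 Vero cells were seeded at 1.0 × 10^4 cells/well and cultured overnight at 37 °C. Compound was added for 24 h, and viability was measured by MTT assay with absorbance at 570 nm.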

[13] = Half life in overnight-fasted Wistar rat at 0.1 mg/kg, iv measured upto 7 hrs by quadrupole mass spectrometry coupled UFLC analysis; format: ADME, organism-based; details: in vivo; outline: as §1
[14] = molecular target: T1, Cytochrome P450 2C8 (Homo sapiens, UniProt P10632); experiment: Inhibition of CYP2C8 in human liver microsome at 10 uM; format: toxicity; details: microsomes; outline: as §3
T1 sequence (P10632 whole entry): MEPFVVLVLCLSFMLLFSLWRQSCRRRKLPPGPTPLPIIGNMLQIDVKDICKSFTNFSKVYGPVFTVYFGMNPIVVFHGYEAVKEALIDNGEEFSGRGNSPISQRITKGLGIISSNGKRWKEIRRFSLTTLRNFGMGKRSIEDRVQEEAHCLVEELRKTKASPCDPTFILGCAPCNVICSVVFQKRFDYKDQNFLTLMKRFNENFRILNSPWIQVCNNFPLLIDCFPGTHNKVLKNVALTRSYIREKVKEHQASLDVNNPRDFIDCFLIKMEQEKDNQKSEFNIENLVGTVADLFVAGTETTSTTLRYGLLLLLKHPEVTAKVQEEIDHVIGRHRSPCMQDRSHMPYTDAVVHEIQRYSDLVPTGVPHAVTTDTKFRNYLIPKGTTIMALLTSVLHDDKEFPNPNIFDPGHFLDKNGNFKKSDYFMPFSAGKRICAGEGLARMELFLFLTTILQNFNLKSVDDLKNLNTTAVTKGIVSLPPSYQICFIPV

[15] = tested on: SARS-CoV-2; experiment: Antiviral activity against SARS coronavirus 2 infected in African green monkey Vero cells assessed as blockade of viral proliferation at 10 uM incubated for 48 hrs by cytopathic effect assay; format: functional, organism-based; details: Severe acute respiratory syndrome coronavirus 2
[16] = Oral bioavailability in overnight-fasted Wistar rat at 0.5 mg/kg and measured upto 7 hrs by quadrupole mass spectrometry coupled UFLC analysis; format: ADME, organism-based; details: in vivo; outline: as §1
[17] = AUC (0 to infinity) in overnight-fasted Wistar rat at 0.1 mg/kg, iv measured upto 7 hrs by quadrupole mass spectrometry coupled UFLC analysis; format: ADME, organism-based; set-up: route intravenous, dose 0.1 mg/kg, time <=7; details: in vivo
Outline: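 Male Wistar rats, conscious and unrestrained, were given the compound in saline at 4 mL/kg, either as an i.v. bolus via the left jugular vein or by oral gavage. Heparinized blood was drawn from a cannula at set times up to 7 h and the plasma analysed by LC-MS/MS. AUC0–7 and AUC0–∞ came from noncompartmental trapezoidal analysis; mean ± SD, n = 5.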

[18] = Half life in overnight-fasted Wistar rat at 0.5 mg/kg, po measured upto 7 hrs by quadrupole mass spectrometry coupled UFLC analysis; format: ADME, organism-based; details: in vivo; outline: as §1
[19] = tested on: TK6; experiment: Mutagenicity against human TK6 cells assessed as induction of micronuclei formation by Micro-flow assay; format: toxicity, cell-based
Outline: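 Human TK6 lymphoblastoid cells were treated either 3 h with 1% S9 followed by 21 h recovery, or continuously for 24 h without S9, at 37 °C under 5% CO2. Relative population doubling was used for cytotoxicity. Positive controls were cyclophosphamide and mitomycin C.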

Sequence of Cytochrome P450 3A4 (P08684 whole entry): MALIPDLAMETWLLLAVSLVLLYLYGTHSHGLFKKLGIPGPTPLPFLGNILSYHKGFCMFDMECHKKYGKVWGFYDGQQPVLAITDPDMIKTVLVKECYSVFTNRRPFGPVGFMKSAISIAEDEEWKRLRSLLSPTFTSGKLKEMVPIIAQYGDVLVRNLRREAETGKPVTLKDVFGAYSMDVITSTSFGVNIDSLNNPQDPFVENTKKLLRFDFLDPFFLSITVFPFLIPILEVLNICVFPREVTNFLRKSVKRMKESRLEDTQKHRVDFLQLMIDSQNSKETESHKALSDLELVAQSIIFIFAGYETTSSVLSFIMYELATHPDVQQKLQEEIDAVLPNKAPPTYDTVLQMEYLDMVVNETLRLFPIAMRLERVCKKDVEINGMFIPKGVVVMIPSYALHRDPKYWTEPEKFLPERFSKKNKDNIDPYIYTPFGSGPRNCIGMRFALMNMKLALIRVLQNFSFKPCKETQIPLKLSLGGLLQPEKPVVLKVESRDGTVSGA
Sequence of Cytochrome P450 2D6 (P10635 whole entry): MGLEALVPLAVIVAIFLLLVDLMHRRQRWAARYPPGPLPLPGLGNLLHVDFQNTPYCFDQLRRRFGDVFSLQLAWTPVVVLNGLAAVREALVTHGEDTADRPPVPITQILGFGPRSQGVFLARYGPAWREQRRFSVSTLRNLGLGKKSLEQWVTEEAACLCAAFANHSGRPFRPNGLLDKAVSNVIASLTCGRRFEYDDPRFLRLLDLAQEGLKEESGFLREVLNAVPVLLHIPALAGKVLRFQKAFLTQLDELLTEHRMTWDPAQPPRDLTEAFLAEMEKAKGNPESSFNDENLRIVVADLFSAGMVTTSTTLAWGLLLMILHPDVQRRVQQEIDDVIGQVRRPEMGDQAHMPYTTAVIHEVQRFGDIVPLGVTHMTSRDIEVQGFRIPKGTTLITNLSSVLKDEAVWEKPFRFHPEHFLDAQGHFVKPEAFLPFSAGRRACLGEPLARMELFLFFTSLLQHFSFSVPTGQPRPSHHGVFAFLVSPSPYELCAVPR

SMILES: COc1cccc2[nH]c(C(=O)N[C@@H](CC(C)C)C(=O)N[C@@H](C[C@@H]3CCNC3=O)C(=O)c3nc4ccccc4s3)cc12
- Vd [1]: 3.51 L/kg
- Drug metabolism [2]: Metabolite_Detected
- inhibition (INH) [3]: Active
- fraction unbound at 6 h [4]: 0.01
- inhibition (INH) [5]: Not Active
- MRT [6]: 29.6 min
- Activity [7]: Active
- CL/F [8]: 2650 mL/min/kg
- Drug metabolism [9]: Metabolite_Detected
- Papp at 2 h, 1 µM [10]: 18.9 ×10⁻⁶ cm/s
- Drug metabolism [11]: Metabolite_Detected
- CC50 at 24 h [12]: > 100 µM
- half-life [13]: 178 min
- inhibition (INH) [14]: Active
- Activity [15]: Active
- bioavailability [16]: 3.55%
- AUC(0-inf) [17]: 19.7 ng·h/mL
- half-life [18]: 578 min
- Activity [19]: Non-Toxic
